RAM network inh = inhibitors of the yeast RAM network; S. cerevisiae dse1pr::URA3 reporter, 5-FOA growth OD615, 2 d; analog-sensitive cbk1-as2 kinase mutant strain; inhibition, % at 50 µM; actives 1.8% (n = 190,000);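 active = inhibition above a set limit, 3 SD over mean compound inhibition, cut at about 8.4% in these data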;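 note: 0% = DMSO-only wells with no growth and 100% = 10 µM 1-NA-PP1 full growth; inhibition rescues growth on 5-FOA so higher OD means more RAM inhibition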
INS promoter inh = TRM-6 insulin promoter activity inhibition. TRM-6 cells, insulin promoter-eGFP reporter, imaging; reporter expression induced with tamoxifen. inhibition, % at 2 µM. actives 0.9% (n = 130,000);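 active = inhibition above the mean plus 3 SD, with well images judged a real hit on visual review, cut at about 60% in these data, passing the limit was not always enough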
Insulin prom up = MIN6 insulin promoter up-regulation | AID 1625 | z-score at 5 µM | actives 0.3% (n = 190,000) | MIN6 insulin promoter-GFP reporter, high-content imaging; active compounds read high;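 active = z-score above 3 at 5 µM with at least 500 cells counted in the well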
Yeast lifespan up = yeast lifespan extension; S. cerevisiae growth with nicotinamide, OD615; deaD strain in restrictive glucose medium; inhibition of the nicotinamide effect, % at 10 µM; actives 0.68% (n = 130,000);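 active = inhibition above a set limit, placed 3 SD over the median of all compounds, cut at about 26% in these data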;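 note: 0% = nicotinamide-treated wells and 100% = cells grown without nicotinamide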
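Buffer or medium: CSMM-D glucose medium, restrictive; test system: modified budding yeast, DeaD strain; compound: single dose 10 µM compound, 0.25% DMSO; schedule: culture preincubation 4 h, compound exposure 48 h, both 30 °C; detection: optical density (absorbance) at 615 nm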
Yeast growth inh = yeast BB579 growth reduction in restrictive medium | inhibition, % at 10 µM | actives 0.51% (n = 140,000) | AID 804 | S. cerevisiae BB579 growth, OD615, 48 h;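 active = inhibition above a set limit, 3 SD over the mean compound inhibition, cut at about 44% in these data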
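Test system: Saccharomyces cerevisiae DeaD strain BB579, replicative lifespan model yeast | Buffer or medium: Restrictive CSMM-D medium | Doses: One dose, 10 µM compound with 0.25% DMSO | Incubation: 48 h exposure, 30 °C | Detection: Culture absorbance at 615 nm | Control set: Amphotericin B at 10 µg/mL as positive control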
Starred values were filed as active, the others as inactive; . = not tested or not shown. Sampled rows, rich in hits. Any-hit rate of the full collection: about 3%.

SMILES	RAM network inh	INS promoter inh	Insulin prom up	Yeast lifespan up	Yeast growth inh
CC1CC2OC(=O)C3(C)CCCC(C)(C23)C1(O)CCc1ccoc1 (stereo not given)	.	.	-0.3	.	.
Cc1nn(-c2ccc([N+](=O)[O-])cc2)c2c1C(c1cccc(Br)c1)N1C(=N2)C(=O)Nc2ccccc21 (stereo not given)	10*	37	-0.41	10	-43
Cn1c(C(=O)N2CCN(Cc3ccc4c(c3)OCO4)CC2)cc2sccc21	0	27	.	0	-18
O=c1[nH]c(C2CCN(S(=O)(=O)c3ccccc3)CC2)nc2c1nnn2Cc1ccccc1	3	.	-0.33	.	.
Cc1ccc(-n2c(C)nc3oc4ccccc4c(=O)c3c2=O)cc1	0	9	3.9*	-14	-23
C=CCN1C(=O)N/C(=C/c2ccccc2OCC(=O)Nc2ccc(F)cc2)C1=O	4	-38	-0.02	2	-53
COc1ccc(/C=N/OCC(=O)NCC(C)C)c(OC)c1	1	.	-0.46	.	.
CC(/C=C/C(=O)c1ccc(C)cc1)=C\c1ccccc1	1	.	0.72	-9	-10
O=C(N/N=C/c1cccc([N+](=O)[O-])c1)c1ccccc1-n1cccc1	0	.	0.74	.	.
C/C(=N\NC(=O)c1ccn(C)n1)c1ccc(NC(=O)C2CCCC2)cc1	1	71*	0.4	-6	4
COCCNC(=S)N/N=C/c1ccc(OCc2ccc(C(=O)OC)cc2)c(OC)c1	10*	29	0.72	10	-71
O=C(O)c1ccccc1Cc1nc2cc(Cl)ccc2c(=O)[nH]1	8.6*	.	0.18	.	.
Cc1cc(S(=O)(=O)N2CCN(c3ccc(F)cc3)CC2)c(C)s1	1	.	0.11	-6	-12
CCn1c(SCC(=O)N2CCCc3ccccc32)nnc1-c1c[nH]c2ccccc12	3	24	-0.74	-15	-12
Cc1ccc(C(=O)/C=C/c2ccc(-c3ccc(C)cc3)o2)cc1	7	34	2.5	28*	-16
Cc1ccc(N/N=C/c2cccnc2)cc1	0	-48	.	-8	92*
COc1ccccc1C(=O)NNC(=O)c1nn(Cc2ccccc2)c(=O)c2ccccc12	4	80*	-1	.	.
Cc1cc(NC(=S)NC(=O)c2ccccc2)ccc1-c1cc2ccccc2oc1=O	2	-26	0.21	6	-44
O=c1[nH]ncc(NCc2ccc(Cl)cc2)c1Cl	1	39	-0.65	.	.
c1ccc(Cn2cc(CNc3ccccc3)nn2)cc1	.	.	-0.29	.	.
CC1(C)N([O-])C2=C(c3ccccc3C2=O)[N+](=O)C1(C)C	0	-17	-0.09	53*	-58
COc1ccc(OC)c(NC(=O)CSc2nnc(C3CCCCC3)o2)c1	-1	.	0.43	.	.
CCOCC(=O)Nc1nc2c(s1)C(=O)CC(C)(C)C2	2	.	-1.4	-13	45*
CC1CCCN(C2=C(Cl)C(=O)N(c3cccc(Cl)c3)C2=O)C1 (stereo not given)	10*	-6	0.76	15	-53
CCc1ccc(NC(=O)C(=O)NNC(=O)COc2cccc(OC)c2)cc1	2	15	0.33	2	-39
SMILES	RAM network inh	INS promoter inh	Insulin prom up	Yeast lifespan up	Yeast growth inh
c1cc2c3c(cccc3c1)C(N1CCCCC1)=N2	2	87*	-0.11	-6	-34
Cc1cccc(C)c1NC(=S)N(Cc1ccccc1)Cc1cccs1	9.5*	47	-0.98	.	.
N/C(Cc1ccccc1)=N\OC(=O)c1cccc2ccccc12	0	-31	-1.5	-9	84*
CCOc1ccc(NC(=O)CSc2nc3ccccc3c(=O)n2CCCC(=O)NCCCN2CCCC2=O)cc1	1	50	-0.5	.	.
O=C1/C(=C\c2ccc(Br)o2)SC(=Nc2ccccc2)N1c1ccccc1	11*	-26	.	8	-64
CCC(C)(C(=O)NC1CCCCC1)N(C(=O)c1ccccn1)c1ccccc1 (stereo not given)	0	-21	0.37	-5	-19
COc1ccc(S(=O)(=O)N(C(C)=O)c2ccc(OC(C)=O)c3ccccc23)cc1[N+](=O)[O-]	2	.	-0.88	-5	-23
CCn1c(=O)c2cc(C(=O)NCc3cccs3)sc2c2ccccc21	9.9*	.	0.07	.	.
CC(C)CN(C)C(=O)CCc1nnc(Cc2cccc(C(F)(F)F)c2)o1	0	.	1	.	.
CCOC(=O)/C(=N\Nc1cccc(C(F)(F)F)c1)N(CCOC)CCOC	0	.	.	-11	54*
O=[N+]([O-])c1cc(C(F)(F)F)cc([N+](=O)[O-])c1NCCCNc1ccc([N+](=O)[O-])c2cccnc12	9.0*	-38	-0.2	10	-34
C=CCC(CC(O)COCCC)C(=O)NNC(=S)Nc1ccccc1 (stereo not given)	.	.	-0.4	.	.
CCOc1ccc(OCC)c(NC(=O)C2CCCN2S(=O)(=O)c2cccc3cccnc23)c1 (stereo not given)	3	.	-0.13	-2	-28
Cn1c2ccccc2c(=O)c2c(=O)n(C3CCCCC3)c(-c3cccs3)nc21	7	14	-1.7	5	-15
CCn1c(SCc2cccc(C(F)(F)F)c2)nnc1-c1ccco1	9.6*	6	.	-5	-12
CCOCCCNC(=O)CN1C(=O)/C(=C\c2ccc(C)cc2)Sc2ccccc21	8	-37	-0.18	3	-38
COC(=O)c1c(-c2ccc(F)cc2)csc1NC(=O)c1ccco1	3	-14	0	5	-30
CCOC(=O)N1CCN(C(=O)CSc2ccc3nnc(-c4cccnc4)n3n2)CC1	1	.	-0.17	.	.
CCC1(C)Cc2c(sc3nc(SCC(=O)c4ccccc4)[nH]c(=O)c23)CO1 (stereo not given)	.	.	-0.15	.	.
O=C(CCN1C(=O)/C(=C/c2ccccc2)SC1=S)NNC(=O)c1ccncc1	8.8*	.	1.2	.	.
C=CCN1C(=O)C(CC(=O)O)SC1=Nc1ccc(C(=O)O)cc1 (stereo not given)	0	.	0.61	.	.
Cc1nc(-c2noc(-c3ccc(Cl)cc3)n2)c(C(F)(F)F)o1	.	.	-0.1	.	.
COc1ccc(C2/C=C\CN(S(=O)(=O)c3cccc4cccnc34)CC(=O)N2Cc2ccc(F)cc2)cc1 (stereo not given)	.	.	7.5*	.	.
COCCN(Cc1ccccc1)C(=S)Nc1ccc(Cl)cc1	3	-14	.	.	.
CSc1nnc(Cn2c(=O)sc3ccccc32)n1CCc1ccccc1	8.9*	.	-0.35	0	-28
SMILES	RAM network inh	INS promoter inh	Insulin prom up	Yeast lifespan up	Yeast growth inh
CC(=O)c1ccc(N2CCN(C(=O)Nc3cccc(F)c3)CC2)cc1	2	.	-0.07	.	.
O=C(c1ccco1)N(CCC(c1ccccc1)c1ccco1)Cc1ccco1 (stereo not given)	8.8*	-31	-0.03	-17	-71
O=C(Oc1ccc2c(-c3ccccc3)cc(=O)oc2c1)c1cccs1	4	5	0.2	-7	-10
O=c1cc(-c2ccccc2)[nH]n1-c1nc2ccccc2[nH]1	1	-18	0.85	-26	97*
Cn1c(=O)[nH]c(=O)c2c1nc(N/N=C/c1ccncc1)n2Cc1ccc(Cl)cc1	.	.	-0.04	.	.
Cc1c(C(=O)Oc2cccc3ccccc23)cnn1-c1ccccc1	8.6*	1	1.3	-5	-19

From PubChem
